From ChEMBL document CHEMBL1125433, “Exploration of N-phosphonoalkyl-, N-phosphonoalkenyl-, and N-(phosphonoalkyl)phenyl-spaced alpha-amino acids as competitive N-methyl-D-aspartic acid antagonists” (J Med Chem, 1992)

Experiments:
[1] = target: T1, Glutamate NMDA receptor (Rattus norvegicus) (UniProt P35439+Q00959+Q00960+Q00961+Q62645+Q8VHN2+Q9R1M7); test: Inhibitory activity evaluated by its ability to displace [3H]CPP from NMDA receptor in rat cortical membranes at 10E-4 concentration of the compound; assay type: cell membranes
How it was run: (§1)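 Rat forebrain crude synaptic membranes were pretreated with Triton X-100 and washed in 50 mM Tris-HCl pH 7.6. Membranes (200-400 µg protein/mL) were incubated with 10 nM [3H]CPP and test agent for 15 min at 23 °C, in triplicate. Pellets were collected by centrifugation and counted. Percent inhibition = (T−S)/T×100, where T and S are specific binding without and with test agent.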

Rattus norvegicus = organism: Rattus norvegicus; test: In vitro antagonist activity by its ability to inhibit glutamate-induced accumulation of [45Ca2+]- in cultured rat cortical neurons.; assay type: functional
How it was run: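 Cortical neurons came from E18 Sprague-Dawley rat fetuses and were used 14-16 days after plating. Cells were held in Mg-free HBSS with 1.4 mM CaCl2, pH 7.4, at 37 °C and 5% CO2. They were exposed for 30 min to 100 µM L-glutamate (final) plus 45Ca2+ (2 µCi/mL) with test agent, then washed with saline, lysed in water and beta-counted. Baseline uptake without glutamate was subtracted. IC50 came from at least four half-log concentrations, with at least six replicates each.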

[2] = target: T1, Glutamate NMDA receptor (Rattus norvegicus); test: Displacement of [3H]CPP from N-methyl-D-aspartate glutamate receptor of rat cortical membranes; assay type: cell membranes; parameters: concentration or dose not given beside the values; details: Membrane, concentration not given here
How it was run: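 Membranes were crude synaptic membranes from whole brain, minus cerebellum and brainstem, of male Long-Evans rats. They were treated with 0.01% Triton X-100 (37 °C, 30 min) and washed in 50 mM Tris-HCl pH 7.6. Membranes (200-400 µg protein/mL) were incubated with 10 nM [3H]CPP for 15 min at 23 °C, in triplicate. Bound ligand was separated by centrifugation and counted by scintillation. IC50 was fitted by nonlinear least squares from four or more concentrations.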

Glutamate NMDA receptor [3] = test: Inhibitory activity evaluated by its ability to displace [3H]CPP from rat cortical membrane receptor at 10E-5 concentration of the compound
How it was run: (§2)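 Crude synaptic membranes from whole brain minus cerebellum and brainstem of male Long-Evans rats, treated with 0.01% Triton X-100 at 37 °C for 30 min and washed. Membranes (200-400 µg protein/mL) were incubated with 10 nM [3H]CPP in 50 mM Tris-HCl pH 7.6 for 15 min at 23 °C in triplicate. Bound ligand was separated by centrifugation and counted by liquid scintillation. Inhibition of specific binding was calculated as ((T−S)/T)×100.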

Glutamate NMDA receptor [4] = test: Inhibitory activity evaluated by its ability to displace [3H]CPP from rat cortical membrane N-methyl-D-aspartate glutamate receptor at 10E-5 concentration of the compound; how it was run: as §2
Glutamate NMDA receptor [5] = test: Inhibitory activity evaluated by its ability to displace [3H]CPP from N-methyl-D-aspartate glutamate receptor in rat cortical membranes at 10E-4 concentration of the compound; assay type: cell membranes; how it was run: as §1
Glutamate NMDA receptor [6] = test: Inhibitory activity evaluated by its ability to displace [3H]CPP from N-methyl-D-aspartate glutamate receptor in rat cortical membranes at 10E-5 concentration of the compound; assay type: cell membranes; how it was run: as §1

## O=C(O)CNCc1cccc(P(=O)(O)O)c1
[1]
  inhibition: 21%

## NC(CCCP(=O)(O)O)C(=O)O (stereo unspecified)
Rattus norvegicus
  IC50: 6.1 µM

## O=C(O)CNc1cccc(/C=C/CP(=O)(O)O)c1
[2]
  inhibition: 13%

## O=C(O)CNCc1ccc(CP(=O)(O)O)cc1
Glutamate NMDA receptor [3]
  IC50: 2.3 µM
Rattus norvegicus
  IC50: 59 µM

## O=C(O)CNCCP(=O)(O)O
[2]
  inhibition: 14%

## CC(NCc1cccc(CP(=O)(O)O)c1)C(=O)O (stereo unspecified)
[2]
  inhibition: 31%

## O=C(O)CNCc1cccc(CP(=O)(O)O)c1
Glutamate NMDA receptor [3]
  IC50: 2.4 µM
Rattus norvegicus
  IC50: 40 µM

## O=C(O)C1CN(CP(=O)(O)O)CCN1 (stereo unspecified)
Glutamate NMDA receptor [3]
  IC50: 0.065 µM
Rattus norvegicus
  IC50: 5.2 µM

## O=C(O)CNCCCP(=O)(O)O
[2]
  inhibition: 3%

## O=C(O)CNCC[S+]([O-])CP(=O)(O)O (stereo unspecified)
[2]
  inhibition: 4%

## CC(NC/C=C\CP(=O)(O)O)C(=O)O (stereo unspecified)
Glutamate NMDA receptor [4]
  IC50: 42.4 µM

## O=C(O)CNc1ccccc1CCP(=O)(O)O
[1]
  inhibition: 0%

## O=C(O)CNCCSCP(=O)(O)O
[2]
  inhibition: 60%

## CC(NCc1ccccc1CP(=O)(O)O)C(=O)O (stereo unspecified)
[2]
  inhibition: 4%

## O=C(O)CNc1ccccc1/C=C/P(=O)(O)O
[2]
  inhibition: 9%

## O=C(O)CNCc1ccccc1CP(=O)(O)O
[1]
  inhibition: 21%

## O=C(O)CNc1ccccc1CP(=O)(O)O
[2]
  inhibition: 48%

## O=C(O)CNc1ccccc1C(=O)O
Rattus norvegicus
  IC50: > 250 µM

## O=C(O)CNc1ccccc1P(=O)(O)O
[2]
  inhibition: 27%

## O=C(O)CNCCc1cccc(CP(=O)(O)O)c1
Rattus norvegicus
  IC50: 144 µM
Glutamate NMDA receptor [5]
  IC50: 13.7 µM

## O=C(O)CNCCCCP(=O)(O)O
[2]
  inhibition: 17%

## N/C(=N\CC(=O)O)c1cccc(CP(=O)(O)O)c1
Rattus norvegicus
  IC50: 137 µM
Glutamate NMDA receptor [6]
  IC50: 18 µM

## O=C(O)CNCC/C=C\P(=O)(O)O
Rattus norvegicus
  IC50: 36 µM
Glutamate NMDA receptor [4]
  IC50: 2.25 µM

## O=C(O)CNc1cccc(CCP(=O)(O)O)c1
[2]
  inhibition: 0%

## O=C(O)CNC/C=C/CP(=O)(O)O
Glutamate NMDA receptor [3]
  IC50: 1 µM
Rattus norvegicus
  IC50: 16.7 µM

## O=C(O)CNc1cccc(CCCP(=O)(O)O)c1
[2]
  inhibition: 5%

## NC(CCCCCP(=O)(O)O)C(=O)O (stereo unspecified) [AP-7]
Rattus norvegicus
  IC50: 30 µM

## CC(C)C(NCc1cccc(CP(=O)(O)O)c1)C(=O)O (stereo unspecified)
[2]
  inhibition: 0%

## O=C(O)C1CN(CCCP(=O)(O)O)CCN1 (stereo unspecified)
Rattus norvegicus
  IC50: 2.4 µM
